Screening results deposited in PubChem BioAssay by several laboratories.
Shown is part of a subset that was picked to be rich in hits.
HUVEC prolif 384: inhibitors of HUVEC proliferation, primary screen, cell-based, 384-well. CellTiter-Glo luminescence, 72 h; stronger effect = lower value. viability, % at 10 µM (by protocol). 86,000 compounds, 1.1% hits. AID 648, 2007;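 active = viability at or below 30%; inactive = viability above 30%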;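 also: 100% = median luminescence of DMSO-only cell control wells on each plate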
H69AR growth 86K: proliferation blockers of H69AR lung cancer cells, primary screen, cell-based, human, 86K library; H69AR lung tumor viability, ATP luminescence, 72 h; stronger effect = lower value; viability, % at 10 µM; 85,000 compounds, 6% hits; AID 598, 2007;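 active = viability at or below 40%; inactive = viability above 40%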;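 also: multidrug resistant small cell line overexpressing MRP-1 efflux transporter; 100% = mean luminescence of untreated control wells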
Phagocyt inh: inhibitors of macrophage phagocytosis, primary screen, imaging, J774A.1 cells, IgG beads. J774A.1 macrophage IgG-bead phagocytosis. inhibition, % at 5 µM. 110,000 compounds, 0.07% hits;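 active = inhibition above the mean of the plate negative controls plus 5 SD, cut at about 13% in these data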;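 also: phagocytic index as fraction of beads internalized from green versus red external bead signal; plate controls were DMSO negative control for no effect and cytochalasin-D positive control for full effect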
Lung fibro prol: antiproliferative effect on LL 47 fibroblasts – human, LL 47 cells, CellTiter-Glo luminescence, primary screen; LL 47 human lung fibroblast viability, ATP luminescence; stronger effect = lower value; viability, % at 10 µM; 85,000 compounds, 1.1% hits;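 active = viability at or below 50% in the single dose screen; inactive = viability above 50%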;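 also: compound exposure lasted 72 h before the ATP readout; 100% = median luminescence of untreated cell-only wells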
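material = human LL 47 lung fibroblast cells | dosing = compounds added from tenfold dosing solution, 0.1% DMSO final | timing = overnight cell rest, 72 h compound treatment at 37 °C | measured by = CellTiter-Glo luminescence measuring cellular ATP | evaluation = % viability versus median cells-only luminescence | control set = cell-only wells, no compound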
bCat KO growth: primary screen for growth suppressors in beta-catenin knockout HCT116 cells (colon tumor, human); HCT116 beta-catenin knockout viability, CellTiter-Glo, 60 h; stronger effect = lower value; viability, % at 10 µM; 140,000 compounds, 1.5% hits;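 active = viability at or under a set limit, the compound median less 4 SD, cut at about 6% in these data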;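 also: 0% = Hyamine 1622 control at 20 µM and 100% = untreated cell control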
HCT116 PTEN-null: growth suppression of PTEN-null HCT116, primary screen, cell-based, CellTiter-Glo; HCT116 PTEN-null viability, 60 h; stronger effect = lower value; 140,000 compounds, 1.2% hits; viability, % at 10 µM;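 active = viability at or below a set limit, 4 SD under the median of all tested compounds, cut at about 3.7% in these data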;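 also: PTEN knockout HCT116 line with beta catenin targeted HCT116 as companion control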
Starred values were filed as active, the others as inactive; · = no result shown.

SMILES	HUVEC prolif 384	H69AR growth 86K	Phagocyt inh	Lung fibro prol	bCat KO growth	HCT116 PTEN-null
Cc1cc(N2CCC(C)CC2)n2nc(C)c(-c3ccccc3)c2n1	89	47	1	97	75	81
CCOC(=O)/C(C#N)=C(\N)C(C)C(=O)Nc1ccccn1 (centres undefined)	91	87	0	97	101	107
CC(Oc1cc(-c2ccccc2)cc2ccccc12)C(=O)N1CCOCC1 (centres undefined)	80	36*	1	94	90	78
O=C(CCCCn1c(=O)c2ccccc2n(Cc2ccc(F)cc2Cl)c1=O)NCc1ccco1	64	24*	-1	88	61	65
COc1cc(/C=C(\C#N)C(N)=O)ccc1OS(=O)(=O)c1ccc(C)cc1	·	·	-12	·	34	47
CN(c1ccccc1)S(=O)(=O)c1ccc(C(=O)OCC(=O)N2CCOCC2)cc1	102	89	-1	106	97	94
CCOc1ccc(-n2c(SCC(=O)Nc3nccs3)nc3c(c2=O)SCC3)cc1	52	101	-1	86	90	91
O=C1c2cccc3c([N+](=O)[O-])ccc(c23)C(=O)N1c1nccs1	2.0*	0.8*	0	23*	1.5*	1.5*
O=C(NCCc1cccs1)C12CN(Cc3ccccc3)CC1C(c1cccc([N+](=O)[O-])c1)=NO2 (centres undefined)	·	·	1	·	79	80
COc1cc(-c2nc(-c3ccc(NC(=O)c4ccc(Br)o4)cc3)no2)cc(OC)c1OC	32	4.5*	1	92	24	19
COc1cccc(OCc2nc3ccccc3[nH]2)c1	91	77	-1	92	95	78
Cc1ccc2c(CC(=O)NCc3ccco3)coc2c1C	53	27*	0	55	29	37
Cc1cc(C(=O)Nc2ccc(N3CCOCC3)cc2)c2ccccc2n1	89	91	-1	100	81	75
CCC(C)[C@@H](NC(=O)OC(C)(C)C)c1nnc(S(=O)(=O)Cc2cccc(C)c2)o1 (some centres undefined)	76	1.6*	-1	6.2*	21	54
CCCCC(=O)NC(c1cccc([N+](=O)[O-])c1)c1c(OC(C)=O)ccc2ccccc12 (centres undefined)	80	4.6*	·	89	61	56
O=c1[nH]c(=O)n([C@H]2C[C@H](O)[C@@H](CO)O2)cc1C(F)(F)F	44	73	·	81	66	71
Cc1cc(N2CCOCC2)n2ncc(-c3ccccc3)c2n1	77	28*	1	81	92	91
CCN(CCNC(=O)C1CCCN(Cc2nc(-c3ccc(OC)cc3)oc2C)C1)c1ccccc1 (centres undefined)	4.7*	32*	0	·	13	13
CCSc1nnc(NC(=O)C(NC(=O)c2ccc(Cl)cc2)C(C)C)s1 (centres undefined)	·	·	-1	·	93	94
Cc1cc(C)n(-c2nc(SCCN(C)C)c3c4c(sc3n2)COC(C)(C)C4)n1	·	·	1	·	1.9*	3.3*
CCC(C)n1ncn(-c2ccc(N3CCN(c4ccc(OCC5COC(Cn6cncn6)(c6ccc(Cl)cc6Cl)O5)cc4)CC3)cc2)c1=O (centres undefined)	18*	62	·	72	·	·
Oc1ccc(F)cc1-c1cc(-c2ccc3c(c2)OCCO3)n[nH]1	66	37*	-3	77	18	44
CCOc1cc(S(=O)(=O)NCCc2ccc(OC)c(OC)c2)c(OCC)cc1-n1cnnn1	94	84	-1	87	92	109
Brc1ccc(N=C(c2ccccc2)c2ccncc2)cc1	·	·	-10	·	104	95
CCCCCOC(=O)Cn1c(=O)c2c(nc(N3CCOCC3)n2C)n(C)c1=O	94	35*	·	96	87	84
SMILES	HUVEC prolif 384	H69AR growth 86K	Phagocyt inh	Lung fibro prol	bCat KO growth	HCT116 PTEN-null
COn1c(C)c(C(C)=O)c2c3nonc3ccc21	80	33*	0	90	93	87
O=S1(=O)CCN(Cc2ccc(Cl)c(Cl)c2)CC1	·	·	·	·	84	92
CCOc1cc(-c2c(C)c(CC)nc(N)c2C#N)ccc1O	92	36*	-1	96	90	79
Cc1c(NS(=O)(=O)c2cccc3nsnc23)c(=O)n(-c2ccccc2)n1C	92	85	-10	90	98	98
OCCNc1nc(-c2ccccc2)c2ccccc2n1	87	90	1	92	92	82
CCOC(=O)N1CCC(n2c(SCC(=O)NCc3ccccc3)nc3ccccc3c2=O)CC1	96	57	0	91	68	63
O=C(Oc1ccccc1/C=C\C(=O)c1cc2ccccc2o1)c1cccc(F)c1	·	·	-1	·	5.9*	1.3*
CN1CC(c2ccc(Cl)c(Cl)c2)[C@@]2(COc3ccccc3C2=O)[C@@]12C(=O)Nc1ccccc12 (some centres undefined)	·	·	-1	·	4.7*	2.9*
Cc1ccnc(Sc2ccc([N+](=O)[O-])cc2[N+](=O)[O-])n1	·	·	1	·	5.2*	6
CCN(CC)S(=O)(=O)c1ccc(OC(C)C)c(NC(=O)c2c3c(nc4ccccc24)CCN(Cc2ccccc2)C3)c1	·	·	-4	·	65	62
COc1ccc(C2c3ccc4ccccc4c3Oc3ncn(CCN4CCOCC4)c(=N)c32)cc1 (centres undefined)	2.1*	1.9*	-1	3.2*	2.1*	1.8*
Cc1cc(C)n(CCOc2ccc(Cl)cc2Cl)n1	104	·	-2	95	96	98
CCCn1c(SCC(=O)Nc2nc3c(s2)CCCC3)nc2c1c(=O)n(C)c(=O)n2C	83	32*	1	93	91	73
Cc1cccc(-c2c3c(=O)n(C)c(=O)n(C)c3cn2C(C)(C)C)c1	89	59	0	86	86	94
COc1ccccc1NC(=O)C1C2C=CC(O2)C1C(=O)O (centres undefined)	92	93	0	50*	92	97
Cc1cc(C)n2nc(SCc3cc(=O)n4c(C)cccc4n3)nc2n1	100	88	·	95	·	·
COc1ccc2nc(NC(=O)CSc3nc4cccnc4n3C)sc2c1	54	73	1	98	104	85
COCc1c(C(=O)OCC(=O)NCCN2C(=O)CSC2=O)oc2ccccc12	·	·	-6	·	98	87
Nc1c(Cl)ncnc1N/N=C/c1ccnc2ccccc12	·	·	-2	·	96	97
O=C(CSC1=NCCS1)Nc1nc2c(s1)CCCC2	73	17*	·	99	87	94
O=c1c2ccccc2sn1-c1ccc(S(=O)(=O)N2CCCCC2)cc1	62	44	·	37*	·	·
